Experimental data from ChEMBL document CHEMBL6092177, “Applying molecular hybridization to design a new class of pyrazolo[3,4-d]pyrimidines as Src inhibitors active in hepatocellular carcinoma” (Eur J Med Chem, 2024).
≈ marks a conversion by molar mass, not a printed value. Calls of active or inactive are those of the source. The rule behind the calls is not given here.

Tests used:
[1] = Stability in human plasma measured after 24 hrs by UV-LC/MS analysis; assay type: ADME, cell-free; settings: read-out: Stability
[2] = Permeability of the compound in PBS buffer at pH 7.4 assessed as membrane retention rate by PAMPA method; assay type: ADME
In short: (§1)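 PAMPA: DMSO stock diluted 1:1 with 10 mM PBS pH 7.4 as donor, through filter coated with 1% phosphatidylcholine in dodecane. Acceptor DMSO/PBS 1:1; incubated at rt for 4 h with gentle shaking. Both compartments quantified by LC-UV-MS to give Papp and % membrane retention; three independent experiments in triplicate.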

Huh-7 [3] = experiment: Antiproliferative activity against human Huh-7 cells assessed as cell growth inhibition measured at 48 hrs by MTT assay; settings: Huh-7, 48 h
Huh-7 [4] = experiment: Antiproliferative activity against human Huh-7 cells assessed as cell growth inhibition measured at 24 hrs by MTT assay; settings: Huh-7, 24 h
Huh-7 [5] = experiment: Antiproliferative activity against human Huh-7 cells assessed as cell growth inhibition measured at 72 hrs by MTT assay; settings: Huh-7, 72 h
HepG2 [6] = experiment: Antiproliferative activity against human HepG2 cells assessed as cell growth inhibition measured at 72 hrs by MTT assay; settings: HepG2, 72 h
HepG2 [7] = experiment: Antiproliferative activity against human HepG2 cells assessed as cell growth inhibition measured at 24 hrs by MTT assay; settings: HepG2, 24 h
[8] = Metabolic stability in human liver microsome measured after 1 hr in presence of NADPH by UV/LC-MS analysis; assay type: ADME; settings: liver microsomes, read-out: Stability
In short: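 Compound incubated with HLM (0.2 mg/mL) and NADPH (in 48 mM MgCl2) in 10 mM PBS pH 7.4 at 37 °C for 60 min with shaking. Stopped with cold ACN, centrifuged, dried under N2 and quantified by UV/LC-MS for % unmetabolized.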

HepG2 [9] = experiment: Antiproliferative activity against human HepG2 cells assessed as cell growth inhibition measured at 48 hrs by MTT assay; settings: HepG2, 48 h
[10] = Thermodynamic solubility of compound by LC-MS/MS analysis; assay type: physicochemical; settings: read-out: Therm_solubility
In short: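 Thermodynamic solubility: solubilized compound quantified in triplicate by LC-MS/MS on a C18 column with water/ACN gradient, both with 0.1% formic acid. Calibration from DMSO standards 0.1–100 µM; LoQ below 0.01 µM.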

[11] = Apparent permeability of compound in PBS buffer at pH 7.4 incubated for 4 hrs by LC-UV-MS analysis; assay type: ADME; settings: not told; in short: as §1
[12] = Cytotoxicity against human HEK293 cells assessed as reduction in cell proliferation incubated for 48 hrs by MTT assay; assay type: toxicity, cell-based
[13] = Cytotoxicity against human HaCaT cells assessed as reduction in cell proliferation incubated for 48 hrs by MTT assay; assay type: toxicity, cell-based
[14] = Cytotoxicity against human HEK293 cells assessed as reduction in cell proliferation incubated for 24 hrs by MTT assay; assay type: toxicity, cell-based
[15] = Cytotoxicity against human HaCaT cells assessed as reduction in cell proliferation incubated for 72 hrs by MTT assay; assay type: toxicity, cell-based
HepG2 [16] = experiment: Inhibition of cell colony formation in human HepG2 cells assessed as reduction in clonogenic survival at 1 to 2 uM incubated for 10 days by crystal violet staining based assay; assay type: functional; settings: dose 1-2 µM, time 10 day
In short: (§2)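 HepG2 at 1000 cells/dish in DMEM with 10% FBS, exposed to 0.25, 0.5, 1 or 2 µM for 10 days. Colonies (>50 cells) fixed with methanol, stained with 0.5% crystal violet and counted. Three independent experiments in triplicate; unpaired t-test vs untreated.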

HepG2 [17] = experiment: Induction of cell cycle arrest in human HepG2 cells assessed as accumulation of hypodiploid cells at sub G0/G1 phase incubated for 72 hrs by FACScan flow cytometer analysis relative to control; assay type: functional
In short: (§3)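 HepG2 treated about 2 µM for 72 h. DNA content measured by FACScan flow cytometry, red fluorescence through a 563–607 nm bandpass (FL2), 10^4 cells/sample. Phase percentages are means ± SD of three independent experiments in triplicate vs control.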

HepG2 [18] = experiment: Induction of cell cycle arrest in human HepG2 cells assessed as accumulation of cells at S phase incubated for 72 hrs by FACScan flow cytometer analysis relative to control; assay type: functional; in short: as §3
[19] = Cytotoxicity against human HaCaT cells assessed as reduction in cell proliferation incubated for 24 hrs by MTT assay; assay type: toxicity, cell-based
HepG2 [20] = experiment: Antiproliferative activity against human HepG2 cells assessed as inhibition of cell growth at 0.1 to 1 uM incubated for 24 hrs by MTT assay; assay type: functional, cell-based; settings: dose 0.1-1 µM
In short: (§4)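 HepG2 exposed to 0.1–100 µM for 24 h (or 48 h), then washed with PBS and kept 48 h (or 24 h) in drug-free DMEM with 10% FBS. Viability by MTT. Means ± SD of three independent experiments in triplicate; ANOVA with Tukey test.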

HepG2 [21] = experiment: Antiproliferative activity against human HepG2 cells assessed as cell viability at 0.1 to 1 uM preincubated for 24 hrs followed by 48 hrs drug-free treatment by MTT assay; assay type: functional; settings: dose 0.1-1 µM; in short: as §4
HepG2 [22] = experiment: Induction of cell cycle arrest in human HepG2 cells assessed as accumulation of cells at G2/M phase incubated for 72 hrs by FACScan flow cytometer analysis relative to control; assay type: functional; in short: as §3
HepG2 [23] = experiment: Antiproliferative activity against human HepG2 cells assessed as inhibition of cell growth at 10 to 100 uM preincubated for 24 hrs followed by 48 hrs drug-free treatment by MTT assay; assay type: functional, cell-based; settings: dose 10-100 µM; in short: as §4
HepG2 [24] = experiment: Inhibition of cell migration in human HepG2 cells assessed as wound closure at 0.25 uM measured at 72 hrs by T-sratch assay; settings: HepG2, 72 h
[25] = Cytotoxicity against human HEK293 cells assessed as reduction in cell proliferation incubated for 72 hrs by MTT assay; assay type: toxicity, cell-based
HepG2 [26] = experiment: Induction of cell cycle arrest in human HepG2 cells assessed as decrease in accumulation of G0/G1 phase incubated for 72 hrs by FACScan flow cytometer analysis relative to control; assay type: functional; design: scale not given: the % may be the effect or the level left; in short: as §3
HepG2 [27] = experiment: Inhibition of cell colony formation in human HepG2 cells assessed as reduction in clonogenic survival at 0.5 uM incubated for 10 days by crystal violet staining based assay; assay type: functional; settings: HepG2, 240 h, time 10 day; in short: as §2
[28] = Inhibition of Abl (unknown origin)
[29] = Stability in human plasma assessed as half life measured up to 24 hrs by UV-LC/MS analysis; assay type: ADME, cell-free

| Structure (SMILES) | remaining at 24 h [1] [%] | membrane retention [2] [%] | IC50 (Huh-7 [3]) [µM] | IC50 (Huh-7 [4]) [µM] | IC50 (Huh-7 [5]) [µM] | IC50 (HepG2 [6]) [µM] | IC50 (HepG2 [7]) [µM] | remaining at 1 h [8] [%] | IC50 (HepG2 [9]) [µM] | solubility thermodynamic [10] [µg/mL] | Papp at 4 h [11] [×10⁻⁶ cm/s] | also measured |
| --- | --- | --- | --- | --- | --- | --- | --- | --- | --- | --- | --- | --- |
| Cn1ncc2c(Nc3ncc(C(=O)Nc4cc(O)ccc4Br)s3)nc(SCCN3CCOCC3)nc21 | 99.5 | 0.51 | 13.7 | 26.5 | 7.21 | 1.55 | 12 | > 100 | 7.31 | < 0.01 | < 0.1 |  |
| Cn1ncc2c(Nc3ncc(C(=O)Nc4cccc(O)c4)s3)nc(SCCN3CCOCC3)nc21 |  | 3.1 |  |  |  | > 50 | > 50 | 99.4 | > 50 | 0.03 (≈ 0.0585 µM) | 0.1 |  |
| Cn1ncc2c(Nc3ncc(C(=O)Nc4cccc(O)c4)s3)nc(NCCO)nc21 | 94.5 | 7.28 | 48.8 |  | 26.1 | 6.52 |  | > 100 |  | 0.01 (≈ 0.0234 µM) | < 0.1 |  |
| Cc1ccc(O)cc1NC(=O)c1cnc(Nc2nc(SCCN3CCOCC3)nc3c2cnn3C)s1 | > 100 | 19 | 28.8 | 54.7 | 10.3 | 2.47 | 59.6 | > 100 | 13.9 | < 0.01 | < 0.1 | CC50 at 48 h [12]: 6.9 µM; CC50 at 48 h [13]: 22.8 µM; CC50 at 24 h [14]: 18.5 µM; CC50 at 72 h [15]: 3.27 µM; Activity (HepG2 [16]): 24%; Activity (HepG2 [17]): 44.1%; Activity (HepG2 [18]): 25.2%; CC50 at 24 h [19]: 92.8 µM; Activity (HepG2 [20]): Active; Activity (HepG2 [21]): 15%; Activity (HepG2 [22]): 38.5%; Activity (HepG2 [23]): inactive; wound closure % at 0.25 µM (HepG2 [24]): ~70%; CC50 at 72 h [25]: 5.23 µM; Activity (HepG2 [26]): 10.4%; inhibition at 0.5 µM (HepG2 [27]): 40% |
| O=C(Nc1cccc(O)c1)c1cnc(Nc2ncnc3c2cnn3CC(Cl)c2ccccc2)s1 (stereo not given) | > 100 | 6.1 | 22 |  | 11.1 | 3.19 | 87.1 | > 100 | 5.06 | < 0.01 | 0.14 |  |
| Cc1nc(Nc2ncc(C(=O)Nc3c(C)cccc3Cl)s2)cc(N2CCN(CCO)CC2)n1 [DASATINIB ANHYDROUS] |  |  | 16.3 | 37.5 | 12.7 | 7.75 | 23.5 |  | 9.54 |  |  | CC50 at 48 h [12]: 0.89 µM; CC50 at 48 h [13]: 1.35 µM; CC50 at 24 h [14]: 5.4 µM; CC50 at 72 h [15]: 0.22 µM; CC50 at 24 h [19]: 20.4 µM; CC50 at 72 h [25]: 0.78 µM; IC50 [28]: 0.0006 µM |
| Cn1ncc2c(Nc3ncc(C(=O)Nc4ccccc4)s3)nc(SCCN3CCOCC3)nc21 | 98.3 | 16.49 | 33.5 | 67.6 | 14 | 7.9 |  | 99.8 |  | < 0.01 | 1.61 | half-life [29]: > 24 h |
| O=C(Nc1ccccc1)c1cnc(Nc2ncnc3c2cnn3CC(Cl)c2ccccc2)s1 (stereo not given) | 88.5 | 8.36 | 21.2 |  | 15.3 | 3.7 |  | 99 | 7.46 | < 0.01 | 12 |  |
